# Laboratory results published in ChEMBL document CHEMBL1125228, “A 3-D model for 5-HT1A-receptor agonists based on stereoselective methyl-substituted and conformationally restricted analogues of 8-hydroxy-2-(dipropylamino)tetralin” (J Med Chem, 1991).
# Several values for one entry are separate records, joined by “and”; a condition that tells them apart may be missing. Equal values may be shown once.
# What was measured:
# [1] = target: Serotonin (5-HT) receptor (Rattus norvegicus) (UniProt P35563+P35365+P32305+P31388+Q9JJ16+P28564+P30994+Q62758+P08909+P14842+P30940+P35364+P19327+P28565); assay: Dose corresponding to half-maximal decrease of 5-HTP formation in the limbic and striatal parts of rat brain; type: functional, tissue-based
# [2] = target: T1, Dopamine receptor (Rattus norvegicus) (UniProt P25115+P19020+P30729+P18901+P61169); assay: In vivo accumulation of DOPA in hemisphere of rat brain at a dose of 53 umol/kg.; type: functional, organism-based
# Outline: (§1)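 Rats, reserpine-pretreated (5 mg/kg, i.e. 9 μmol/kg sc, 6 h before) or nonpretreated, given test hydrochloride sc in the neck (injection volume 5 mL/kg). Decarboxylase inhibitor NSD 1015 (100 mg/kg ip or 60 mg/kg sc) given 30 min later; decapitation after another 30 min. Brain dissected on ice into striatum, limbic system, hemispheres, brain stem. Homogenized in 0.1 M perchloric acid with α-methyl-DOPA internal standard; DOPA measured by ion-pair reversed-phase HPLC with electrochemical detection.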
# Rattus norvegicus [3] = assay: In vivo accumulation of 5-HTP in brain stem of rat brain at a dose of 53 umol/kg.; type: functional
# Outline: (§2)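 Hydrochlorides given sc in the neck (5 mL/kg) to rats, either untreated or reserpine-pretreated (5 mg/kg sc, 6 h before). Decarboxylase inhibitor NSD 1015 (100 mg/kg ip or 60 mg/kg sc) given 30 min later; rats decapitated after another 30 min. Striatum, limbic system, hemispheres and brain stem dissected on ice and homogenized in 0.1 M perchloric acid with α-methyl-DOPA internal standard. DOPA, DA, 5-HTP and 5-HT measured by ion-pair reversed-phase HPLC with electrochemical detection.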
# Rattus norvegicus [4] = assay: In vivo accumulation of 5-HT in striatum of rat brain at a dose of 53 umol/kg.; type: functional; outline: as §2
# Rattus norvegicus [5] = assay: In vivo accumulation of DOPA in brain stem of rat brain at a dose of 53 umol/kg.; type: functional; outline: as §2
# Rattus norvegicus [6] = assay: In vivo accumulation of 5-HTP in hemisphere of rat brain at a dose of 53 umol/kg.; type: functional; outline: as §2
# Rattus norvegicus [7] = assay: In vivo accumulation of DA in striatum of rat brain at a dose of 53 umol/kg.; type: functional; outline: as §2
# Rattus norvegicus [8] = assay: In vivo accumulation of 5-HTP in striatum of rat brain at a dose of 53 umol/kg.; type: functional; outline: as §2
# Rattus norvegicus [9] = assay: In vivo accumulation of 5-HT in limbic of rat brain at a dose of 53 umol/kg.; type: functional; outline: as §2
# Rattus norvegicus [10] = assay: In vivo accumulation of DOPA in striatum of rat brain at a dose of 53 umol/kg.; type: functional; outline: as §1
# Rattus norvegicus [11] = assay: In vivo accumulation of 5-HTP in limbic of rat brain at a dose of 53 umol/kg.; type: functional; outline: as §2
# [12] = target: T2, 5-hydroxytryptamine receptor 1A (Rattus norvegicus, UniProt P19327); assay: Binding affinity at 5-hydroxytryptamine 1A receptor by the displacement of [3H]8-OH-DPAT in rat brain.; type: tissue-based
# T2 sequence (P19327 whole entry): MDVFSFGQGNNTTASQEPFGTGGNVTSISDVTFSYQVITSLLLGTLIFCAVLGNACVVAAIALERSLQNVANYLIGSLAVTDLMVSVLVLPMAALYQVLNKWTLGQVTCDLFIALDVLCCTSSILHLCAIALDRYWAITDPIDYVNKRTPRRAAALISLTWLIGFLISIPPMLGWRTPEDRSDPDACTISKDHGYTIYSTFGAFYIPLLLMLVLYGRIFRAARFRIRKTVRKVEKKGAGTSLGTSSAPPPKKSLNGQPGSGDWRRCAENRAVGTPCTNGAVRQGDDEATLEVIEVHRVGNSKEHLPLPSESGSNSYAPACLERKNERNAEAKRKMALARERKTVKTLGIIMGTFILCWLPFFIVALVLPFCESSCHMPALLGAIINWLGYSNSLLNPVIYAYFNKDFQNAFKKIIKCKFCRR
# Outline: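 Rat brain membranes washed in 50 mM Tris-HCl pH 7.4, with a 37 °C 10 min incubation to remove endogenous 5-HT, used at 10 mg wet tissue/mL. Incubated 15 min at 37 °C with 1 nM [3H]-8-OH-DPAT, 3 mM CaCl2 and pargyline. Filtered and counted; 10 µM 5-HT defined nonspecific binding. IC50 from four-parameter logistic fit, converted to Ki by Cheng-Prusoff; mean ± SEM of N experiments.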
# Rattus norvegicus [13] = assay: In vivo accumulation of 5-HTP in limbic of rat brain at a dose of 63 umol/kg.; type: functional; outline: as §2
# Rattus norvegicus [14] = assay: In vivo accumulation of DA in striatum of rat brain at a dose of 63 umol/kg.; type: functional; outline: as §2
# Rattus norvegicus [15] = assay: In vivo accumulation of 5-HT in striatum of rat brain at a dose of 63 umol/kg.; type: functional; outline: as §2
# Rattus norvegicus [16] = assay: In vivo accumulation of 5-HT in limbic of rat brain at a dose of 63 umol/kg.; type: functional; outline: as §2
# [17] = target: T1, Dopamine receptor (Rattus norvegicus); assay: In vivo accumulation of DOPA in limbic of rat brain at a dose of 63 umol/kg.; type: functional, organism-based; outline: as §1
# Rattus norvegicus [18] = assay: In vivo accumulation of 5-HTP in brain stem of rat brain at a dose of 63 umol/kg.; type: functional; outline: as §2
# Rattus norvegicus [19] = assay: In vivo accumulation of 5-HTP in striatum of rat brain at a dose of 63 umol/kg.; type: functional; outline: as §2
# Rattus norvegicus [20] = assay: In vivo accumulation of DOPA in striatum of rat brain at a dose of 63 umol/kg.; type: functional; outline: as §1
# Rattus norvegicus [21] = assay: In vivo accumulation of 5-HTP in hemisphere of rat brain at a dose of 63 umol/kg.; type: functional; outline: as §2
# Rattus norvegicus [22] = assay: In vivo accumulation of DOPA in hemisphere of rat brain at a dose of 63 umol/kg.; type: functional; outline: as §1
# Rattus norvegicus [23] = assay: In vivo accumulation of DOPA in brain stem of rat brain at a dose of 63 umol/kg.; type: functional; outline: as §2
compound,measurement,setting,value
CCCN1CCC[C@@H]2c3c(O)cccc3CC[C@H]21 [listing 1 of 2 here],ED50,[1],0.0005 mg/kg
same,Control,[2],117%
CCCN1CCC[C@@H]2Cc3cccc(O)c3C[C@H]21 [listing 1 of 3 here],Control,Rattus norvegicus [3],91.9%
same,Control,Rattus norvegicus [4],132%
same,Control,Rattus norvegicus [5],125.1%
same,Control,Rattus norvegicus [6],92.2%
same,Control,Rattus norvegicus [7],114.5%
same,Control,Rattus norvegicus [8],85%
same,Control,Rattus norvegicus [9],114.3%
same,Control,Rattus norvegicus [10],66.1%
same,Control,Rattus norvegicus [11],88%
CCCN(CCC)[C@H]1Cc2c(O)cccc2C[C@@H]1C [listing 1 of 2 here],Ki,[12],49.6 nM
CCCN1CCC[C@@H]2Cc3cccc(O)c3C[C@H]21 [listing 2 of 3 here],ED50,[1],> 0.05 mg/kg
same,Control,[2],97.5%
CCCN(CCC)C1CCc2cccc(O)c2C1C (racemic),Ki,[12],2.84 nM
CCCN(CCC)C1Cc2c(O)cccc2CC1(C)C (racemic),ED50,[1],> 0.05 mg/kg
same,Ki,[12],> 10000 nM
CCCN(CCC)[C@@H]1CCc2cccc(O)c2[C@@H]1C,Ki,[12],2.08 nM
CCCN(CCC)[C@@H]1C[C@@H]1c1cccc(O)c1,ED50,[1],> 0.05 mg/kg
CCCN1CCC[C@H]2Cc3cccc(O)c3C[C@H]21 [listing 1 of 2 here],Ki,[12],151 nM
CCCN(CCC)C1(C)CCc2cccc(O)c2C1 (racemic),ED50,[1],> 0.05 mg/kg
same,Ki,[12],1130 nM
CCCN(CCC)[C@@H]1CCc2cccc(O)c2[C@H]1C (racemic),ED50,[1],> 0.05 mg/kg
same,Ki,[12],1040 nM
CCCN1CCC[C@@H]2Cc3cccc(O)c3C[C@H]21 [listing 3 of 3 here],Ki,[12],2810 nM
CCCN(CCC)[C@H]1Cc2c(O)cccc2C[C@@H]1C (racemic),Ki,[12],104 nM
CCCN(CCC)[C@@H]1Cc2c(O)cccc2C[C@@H]1C,ED50,[1],0.02 mg/kg
same,Ki,[12],394 nM
CCCN1CCC[C@H]2c3c(O)cccc3CC[C@@H]21 [listing 1 of 2 here],Ki,[12],3.87 nM
CCCN(CCC)[C@@H]1Cc2c(O)cccc2C[C@H]1C,ED50,[1],> 0.043 mg/kg
same,Ki,[12],1390 nM
CCCN1CCC[C@@H]2Cc3cccc(O)c3C[C@@H]21 [listing 1 of 3 here],Ki,[12],> 10000 nM
CCCN(CCC)[C@H]1Cc2c(O)cccc2C[C@H]1C [listing 1 of 2 here],ED50,[1],> 0.05 mg/kg
CCCN1CCC[C@H]2Cc3cccc(O)c3C[C@H]21 [listing 2 of 2 here],Control,Rattus norvegicus [3],110.3%
same,Control,Rattus norvegicus [4],100%
same,Control,Rattus norvegicus [5],126.9%
same,Control,Rattus norvegicus [6],103.9%
same,Control,Rattus norvegicus [7],81.3%
same,Control,Rattus norvegicus [8],81%
same,Control,Rattus norvegicus [9],102.9%
same,Control,Rattus norvegicus [10],67.2%
same,Control,Rattus norvegicus [11],92.6%
Oc1cccc2c1C[C@H]1NCCC[C@@H]1C2,Control,Rattus norvegicus [13],82.3%
same,Control,Rattus norvegicus [14],92.4%
same,Control,Rattus norvegicus [15],100.5%
same,Control,Rattus norvegicus [16],89.4%
same,Control,[17],84.4% and 89.8%
same,Control,Rattus norvegicus [18],101.7%
same,Control,Rattus norvegicus [19],96.5%
same,Control,Rattus norvegicus [20],84.2%
same,Control,Rattus norvegicus [21],81.9%
same,Control,Rattus norvegicus [22],79%
same,Control,Rattus norvegicus [23],91.4%
CCCN1CCC[C@@H]2c3c(O)cccc3CC[C@H]21 [listing 2 of 2 here],Ki,[12],32.3 nM
CCCN1CCC[C@H]2Cc3cccc(O)c3C[C@@H]21 [listing 1 of 2 here],Control,Rattus norvegicus [3],112.4%
same,Control,Rattus norvegicus [4],116.9%
same,Control,Rattus norvegicus [5],117.7%
same,Control,Rattus norvegicus [6],113%
same,Control,Rattus norvegicus [7],95.4%
same,Control,Rattus norvegicus [8],124.8%
same,Control,Rattus norvegicus [9],95.1%
same,Control,Rattus norvegicus [10],91.4%
same,Control,Rattus norvegicus [11],102.3%
CCCN1CCC[C@H]2c3c(O)cccc3CC[C@@H]21 [listing 2 of 2 here],ED50,[1],0.0005 mg/kg
same,Control,[2],140%
CCCN(CCC)[C@H]1Cc2c(O)cccc2C[C@H]1C (racemic),Ki,[12],656 nM
CCCN1CCC[C@H]2Cc3cccc(O)c3C[C@@H]21 [listing 2 of 2 here],Ki,[12],> 10000 nM
CCCN1CCC[C@@H]2Cc3cccc(O)c3C[C@@H]21 [listing 2 of 3 here],ED50,[1],> 0.05 mg/kg
same,Control,[2],63%
CCCN(CCC)[C@H]1Cc2c(O)cccc2C[C@@H]1C [listing 2 of 2 here],ED50,[1],0.005 mg/kg
CCCN1CCC[C@@H]2Cc3cccc(O)c3C[C@@H]21 [listing 3 of 3 here],Control,Rattus norvegicus [3],87.6%
same,Control,Rattus norvegicus [4],118.7%
same,Control,Rattus norvegicus [5],82.3%
same,Control,Rattus norvegicus [6],77.9%
same,Control,Rattus norvegicus [7],105.3%
same,Control,Rattus norvegicus [8],76.1%
same,Control,Rattus norvegicus [9],107.5%
same,Control,Rattus norvegicus [10],68.3%
same,Control,Rattus norvegicus [11],80.6%
CCCN(CCC)[C@H]1Cc2c(O)cccc2C[C@H]1C [listing 2 of 2 here],Ki,[12],2020 nM
CCCN(CCC)[C@H]1CCc2cccc(O)c2[C@H]1C,ED50,[1],> 0.05 mg/kg
same,Ki,[12],2920 nM
Oc1cccc2c1C[C@@H]1NCCC[C@@H]1C2,Control,Rattus norvegicus [13],88.6%
same,Control,Rattus norvegicus [14],92.6%
same,Control,Rattus norvegicus [15],105%
same,Control,Rattus norvegicus [16],92.5%
same,Control,[17],75.3% and 73.5%
same,Control,Rattus norvegicus [18],101.7%
same,Control,Rattus norvegicus [19],102.7%
same,Control,Rattus norvegicus [20],88%
same,Control,Rattus norvegicus [21],59.7%
same,Control,Rattus norvegicus [22],70.4%
same,Control,Rattus norvegicus [23],97.7%
CCCN(CCC)[C@@H]1C[C@@H]1c1ccccc1O,ED50,[1],0.04 mg/kg
Oc1cccc2c1C[C@@H]1NCCC[C@H]1C2,Control,Rattus norvegicus [13],104.6%
same,Control,Rattus norvegicus [14],97.4%
same,Control,Rattus norvegicus [15],116%
same,Control,Rattus norvegicus [16],109.6%
same,Control,[17],85.7% and 95.5%
same,Control,Rattus norvegicus [18],115.8%
same,Control,Rattus norvegicus [19],116.8%
same,Control,Rattus norvegicus [20],85.3%
same,Control,Rattus norvegicus [21],107.8%
same,Control,Rattus norvegicus [22],85.2%
same,Control,Rattus norvegicus [23],90.3%
Oc1cccc2c1C[C@H]1NCCC[C@H]1C2,Control,Rattus norvegicus [13],92%
same,Control,Rattus norvegicus [14],92.4%
same,Control,Rattus norvegicus [15],100.5%
same,Control,Rattus norvegicus [16],89.4%
same,Control,[17],82.4% and 85.6%
same,Control,Rattus norvegicus [18],106.8%
same,Control,Rattus norvegicus [19],108.8%
same,Control,Rattus norvegicus [20],84%
same,Control,Rattus norvegicus [21],101.4%
same,Control,Rattus norvegicus [22],64.2%
same,Control,Rattus norvegicus [23],94.9%
